Results of several laboratories.
Each line is one published result; the experiments were not run side by side. In brackets after ≈: the same amount, converted by molar mass.

COC(=O)N[C@H](C(=O)N1CCC[C@H]1c1nc(-c2ccc(-c3ccc(-c4c[nH]c([C@@H]5CCCN5C(=O)[C@@H](NC(=O)OC)C(C)C)n4)cc3)cc2)c[nH]1)C(C)C  EC50 (Hepatitis C virus; viral replication, inhibitor, luciferase; GETYPE3A; replicon): 8.35 nM
CC(=O)OC[C@@]1(C)[C@H]2CC[C@@H]3CN(CC(C)C)[C@@H](C4=CCOC4=O)C[C@H]3[C@]2(C)CC[C@H]1OC(C)=O  inhibition (unidentified human coronavirus; cytopathic effect; MRC5; 25 µM, 72 h): 14.7%
N#Cc1cc(-c2nc3ccccc3s2)c(=O)n(NS(=O)(=O)c2ccccc2)c1N  IC50 (Enterovirus B; plaque formation; BGM, B4): 84 µg/mL (≈ 198 µM)
CC(=O)OC[C@@]1(C)[C@H]2CC[C@@H]3CN(Cc4ccc([N+](=O)[O-])cc4)[C@@H](C4=CCOC4=O)C[C@H]3[C@]2(C)CC[C@H]1OC(C)=O  inhibition (unidentified human coronavirus; cytopathic effect; MRC5; 25 µM, 72 h): 44.6%
Cc1c(NN=C2SC(C(C#N)=Cc3ccccc3)=NC2=O)c(=O)n(-c2ccccc2)n1C  inhibition zone (Acinetobacter baumannii; microbial growth, well diffusion; 100000 µg/mL): 16 mm
O=C(OC[C@H]1O[C@H](n2cnc3c(Cl)nc(Cl)nc32)[C@@H](F)[C@@H]1F)c1ccccc1  EC90 (Hepatitis C virus; viral replication, inhibitor; Huh-7; replicon): < 10 µM
Cc1c(NN=C2SC(CC#N)=NC2=O)c(=O)n(-c2ccccc2)n1C  inhibition zone (Acinetobacter baumannii; microbial growth, well diffusion; 100000 µg/mL): 15 mm
C/C(O)=C1\C(=O)C(CC(C)C)N(C(=O)CCCCCc2ccccc2)C1=O (stereo not shown)  MIC (Proteus mirabilis; microbial growth; ATCC25933): > 200 µg/mL
N#CC(=Cc1ccccc1O)C1=NC(=O)C(=Cc2cn(-c3ccccc3)nc2-c2ccccc2)S1  MBC (Acinetobacter baumannii; microbial killing, broth dilution): 0.25 µg/mL (≈ 0.527 µM)
O=C(Nc1ccccc1-c1ccc(F)c(F)c1)c1nccnc1C(F)(F)F  EC50 (Venturia nashicola; microbial growth): 0.8 µg/mL
Nc1nc(N)c2ncn([C@@H]3O[C@H](CO)[C@@H](F)[C@@H]3F)c2n1  EC50 (Hepatitis C virus; viral replication, inhibitor; Huh-7; replicon): > 10000 nM
Cc1ccc(S(=O)(=O)Nc2nc(N)c(-c3nc4ccccc4s3)c(-c3ccc(F)cc3)n2)cc1  IC50 (Enterovirus B; plaque formation; BGM, B4): 82 µg/mL (≈ 167 µM)
CCOC(=O)N[C@@H](CC(C)C)C(=O)N1CCC[C@H]1C(=O)Nc1ccc(C#CC#Cc2ccc(NC(=O)[C@@H]3CCCN3C(=O)[C@H](CC(C)C)NC(=O)OCC)cc2)cc1  EC50 (Hepatitis C virus; viral replication, inhibitor, luciferase; Huh-5-2, GETYPE1B; 72 h, replicon): 3210 nM
CC(=O)OC[C@@]1(C)[C@H]2CC[C@@H]3CN(Cc4cccc5ccccc45)[C@@H](C4=CCOC4=O)C[C@H]3[C@]2(C)CC[C@H]1OC(C)=O  inhibition (unidentified human coronavirus; cytopathic effect; MRC5; 25 µM, 72 h): 106%
CC(C)(O/N=C(\C(=O)N[C@@H]1C(=O)N2C(C(=O)[O-])=C(C[n+]3ccccc3)CS[C@H]12)c1csc(N)n1)C(=O)O  inhibition zone (Acinetobacter baumannii; microbial growth, disc diffusion; 10 µg/disc, clinical isolate): 6 mm
COC(=O)N[C@H](C(=O)N1CCC[C@H]1c1ncc(-c2ccc(-c3ccc(-c4cnc([C@@H]5CCCN5C(=O)[C@@H](NC(=O)OC)C(C)C)[nH]4)cc3)cc2)[nH]1)C(C)C  EC50 (Hepatitis C virus; viral replication, inhibitor; HEK-293T, GETYPE2A; replicon): 0.0035 nM
CC(C)CCN1C[C@H]2CC[C@@H]3[C@]4(C)COC(C)(C)O[C@@H]4CC[C@@]3(C)[C@@H]2C[C@@H]1C1=CCOC1=O  inhibition (unidentified human coronavirus; cytopathic effect; MRC5; 25 µM, 72 h): 22%
CCCCOC(=O)N[C@H](C(=O)N1CCC[C@H]1C(=O)Nc1ccc(C#CC#Cc2ccc(NC(=O)[C@@H]3CCCN3C(=O)[C@@H](NC(=O)OCCCC)C(C)C)cc2)cc1)C(C)C  EC50 (Hepatitis C virus; viral replication, inhibitor, luciferase; Huh-5-2, GETYPE1B; 72 h, replicon): 919 nM
CCCCCCC/C=C/C(=O)N1C(=O)/C(=C(/C)O)C(=O)C1CCC(=O)O (stereo not shown)  MIC (Proteus mirabilis; microbial growth; ATCC25933): > 200 µg/mL
CC(=O)OC[C@@]1(C)[C@H]2CC[C@@H]3CN(C(C)C)[C@@H](C4=CCOC4=O)C[C@H]3[C@]2(C)CC[C@H]1OC(C)=O  inhibition (unidentified human coronavirus; cytopathic effect; MRC5; 25 µM, 72 h): 80%
CCCCCCC/C=C/C(=O)N1C(=O)/C(=C(\O)c2ccc(F)cc2)C(=O)C1CC(C)C (stereo not shown)  MIC (Proteus mirabilis; microbial growth; ATCC25933): > 200 µg/mL
CCOC(=O)N[C@H](CC(C)C)C(=O)N1CCC[C@H]1C(=O)Nc1cccc(C#CC#Cc2cccc(NC(=O)[C@@H]3CCCN3C(=O)[C@@H](CC(C)C)NC(=O)OCC)c2)c1  EC50 (Hepatitis C virus; viral replication, inhibitor, luciferase; GETYPE3A; replicon): > 10000 nM
COc1ccc(CN2C[C@H]3CC[C@@H]4[C@](C)(COC(C)=O)[C@H](OC(C)=O)CC[C@@]4(C)[C@@H]3C[C@@H]2C2=CCOC2=O)cc1  inhibition (unidentified human coronavirus; cytopathic effect; MRC5; 25 µM, 72 h): 5.1%
COc1nc(Cl)nc2c1ncn2[C@@H]1O[C@H](CO)[C@@H](F)[C@@H]1F  EC50 (Hepatitis C virus; viral replication, inhibitor; Huh-7; replicon): > 10000 nM
C/C(=C\c1ccc(C#N)cc1)C(=O)Nc1ccc(C(=O)N[C@@H](CC(N)=O)C(=O)Nc2ccc(C(=O)Nc3ccc(C(=O)Nc4ccc(C(=O)O)cc4)c(O)c3OC(C)C)cc2)cc1  MIC (Proteus mirabilis; microbial growth; DSM4479): > 64 µg/mL
CCOC(=O)c1c(N)csc1-c1cn(-c2ccccc2)nc1-c1ccc(C)cc1  MBC (Acinetobacter baumannii; microbial killing, broth dilution): 0.25 µg/mL (≈ 0.62 µM)
CC(C)COC(=O)N[C@H](C(=O)N1CCC[C@H]1C(=O)Nc1ccc(C#CC#Cc2ccc(NC(=O)[C@@H]3CCCN3C(=O)[C@@H](NC(=O)OCC(C)C)C(C)C)cc2)cc1)C(C)C  EC50 (Hepatitis C virus; viral replication, inhibitor, luciferase; Huh-5-2, GETYPE1B; 72 h, replicon): > 10000 nM
CC(=O)OC[C@@]1(C)[C@H]2CC[C@@H]3CN(Cc4ccc(Br)cc4)[C@@H](C4=CCOC4=O)C[C@H]3[C@]2(C)CC[C@H]1OC(C)=O  inhibition (unidentified human coronavirus; cytopathic effect; MRC5; 25 µM, 72 h): 107%
CCCCOC(=O)N[C@H](C(=O)N1CCC[C@H]1C(=O)Nc1cccc(C#CC#Cc2cccc(NC(=O)[C@@H]3CCCN3C(=O)[C@@H](NC(=O)OCCCC)C(C)C)c2)c1)C(C)C  EC50 (Hepatitis C virus; viral replication, inhibitor, luciferase; Huh-5-2, GETYPE1B; 72 h, replicon): > 10000 nM
COc1nc(OC)c2ncn([C@@H]3O[C@H](CO)[C@@H](F)[C@@H]3F)c2n1  EC90 (Hepatitis C virus; viral replication, inhibitor; Huh-7; replicon): > 10 µM
CCCCOC(=O)N[C@@H](CC(C)C)C(=O)N1CCC[C@H]1C(=O)Nc1cccc(C#CC#Cc2cccc(NC(=O)[C@@H]3CCCN3C(=O)[C@H](CC(C)C)NC(=O)OCCCC)c2)c1  EC50 (Hepatitis C virus; viral replication, inhibitor, luciferase; Huh-5-2, GETYPE1B; 72 h, replicon): > 10000 nM
CC(=O)OC[C@@]1(C)[C@H]2CC[C@@H]3CN(C4CCCC4)[C@@H](C4=CCOC4=O)C[C@H]3[C@]2(C)CC[C@H]1OC(C)=O  inhibition (unidentified human coronavirus; cytopathic effect; MRC5; 25 µM, 72 h): 6.8%
Nc1nc2c(ncn2[C@@H]2O[C@H](CO)[C@@H](F)[C@@H]2F)c(=O)[nH]1  EC90 (Hepatitis C virus; viral replication, inhibitor; Huh-7; replicon): > 10 µM
CCOC(=O)N[C@H](C(=O)N1CCC[C@H]1C(=O)Nc1cccc(C#CC#Cc2cccc(NC(=O)[C@@H]3CCCN3C(=O)[C@@H](NC(=O)OCC)C(C)C)c2)c1)C(C)C  EC50 (Hepatitis C virus; viral replication, inhibitor, luciferase; Huh-5-2, GETYPE1B; 72 h, replicon): 451 nM
